ChEMBL document CHEMBL4373696, “Probing the Existence of a Metastable Binding Site at the β2-Adrenergic Receptor with Homobivalent Bitopic Ligands” (J Med Chem, 2019)

How the values were obtained:
[1] = molecular target: T1, Beta-1 adrenergic receptor (Homo sapiens, UniProt P08588); test: Displacement of [3H]DHA from beta1 adrenergic receptor (unknown origin) stably expressed in HEK293 cell membranes measured after 90 mins by scintillation counting analysis
Homo sapiens [2] = species: Homo sapiens; test: Selectivity ratio of IC50 for antagonist activity at beta1 adrenergic receptor (unknown origin) stably expressed in HEK293 cell membranes to IC50 for antagonist activity at beta2 adrenergic receptor (unknown origin) stably expressed in HEK293 cell membranes; format: cell-based
[3] = molecular target: T2, Beta-2 adrenergic receptor (Homo sapiens, UniProt P07550); test: Antagonist activity at beta2 adrenergic receptor (unknown origin) expressed in HEK293 cell assessed as inhibition of isoproterenol-induced cAMP production preincubated for 15 mins followed by isoproterenol addition and measured after 15 mins; format: functional, cell-based
T2 sequence (P07550 whole entry): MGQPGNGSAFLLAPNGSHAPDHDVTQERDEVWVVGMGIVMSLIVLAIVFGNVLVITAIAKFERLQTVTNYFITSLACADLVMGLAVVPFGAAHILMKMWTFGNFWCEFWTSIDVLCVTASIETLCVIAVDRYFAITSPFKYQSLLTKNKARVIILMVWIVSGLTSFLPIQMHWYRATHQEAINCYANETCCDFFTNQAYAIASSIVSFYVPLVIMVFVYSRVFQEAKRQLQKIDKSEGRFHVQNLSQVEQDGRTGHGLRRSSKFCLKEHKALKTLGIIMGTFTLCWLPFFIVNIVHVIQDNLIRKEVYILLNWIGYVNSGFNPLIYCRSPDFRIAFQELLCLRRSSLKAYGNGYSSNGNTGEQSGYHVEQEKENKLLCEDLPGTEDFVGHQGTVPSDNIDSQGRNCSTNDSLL

[4] = molecular target: T1, Beta-1 adrenergic receptor; test: Antagonist activity at beta1 adrenergic receptor (unknown origin) stably expressed in HEK293 cell membranes assessed as inhibition of isoproterenol-induced cAMP production preincubated for 15 mins followed by isoproterenol addition and measured after 30 mins by TR-FRET assay; format: cell-based
Method in brief: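 Membranes from HEK293 cells stably overexpressing β1AR; ligand's blockade of isoproterenol-stimulated cAMP production measured; pIC50 as mean ± SEM from 3-8 independent experiments run in duplicate.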

[5] = molecular target: T2, Beta-2 adrenergic receptor; test: Displacement of [3H]DHA from beta2 adrenergic receptor (unknown origin) stably expressed in HEK293 cell membranes measured after 90 mins by scintillation counting analysis
Homo sapiens [6] = species: Homo sapiens; test: Selectivity ratio of Ki for displacement of [3H]DHA from beta1 adrenergic receptor (unknown origin) stably expressed in HEK293 cell membranes to displacement of [3H]DHA from beta2 adrenergic receptor (unknown origin) stably expressed in HEK293 cell membranes
[7] = molecular target: T2, Beta-2 adrenergic receptor; test: Antagonist activity at beta2 adrenergic receptor (unknown origin) stably expressed in HEK293 cell membranes assessed as inhibition of isoproterenol-induced cAMP production preincubated for 15 mins followed by isoproterenol addition and measured after 30 mins by TR-FRET assay; format: functional, cell-based

T1 sequence (P08588 whole entry): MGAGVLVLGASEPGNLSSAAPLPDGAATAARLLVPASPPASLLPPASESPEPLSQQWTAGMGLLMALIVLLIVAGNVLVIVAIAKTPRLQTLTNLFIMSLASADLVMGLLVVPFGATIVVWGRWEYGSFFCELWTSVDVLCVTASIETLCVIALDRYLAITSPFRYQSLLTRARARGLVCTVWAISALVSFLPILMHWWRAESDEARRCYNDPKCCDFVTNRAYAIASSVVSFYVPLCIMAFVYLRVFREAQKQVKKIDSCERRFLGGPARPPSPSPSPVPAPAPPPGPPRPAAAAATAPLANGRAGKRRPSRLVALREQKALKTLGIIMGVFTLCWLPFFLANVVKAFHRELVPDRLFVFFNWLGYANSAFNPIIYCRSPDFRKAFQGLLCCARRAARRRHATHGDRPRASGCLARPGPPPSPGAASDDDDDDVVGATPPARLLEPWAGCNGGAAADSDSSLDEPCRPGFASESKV

Ki [1]	IC50 [3]	IC50 [4]	Ki ([5]; read-out: pKi (converted))	IC50 [7]	Ki [5]	SMILES	Ratio IC50 (Homo sapiens [2])	Ratio Ki (Homo sapiens [6])
–	–	–	–	5.89 nM	–	CC(C)NC[C@H](O)COc1ccccc1CCCC(=O)NCCNC(=O)CCCc1ccccc1	–	–
3.98 nM	1.78 nM	14.5 nM	0.38 nM	1.58 nM	–	CC(C)NC[C@H](O)COc1ccccc1CCCCNC(=O)NCCCCc1ccccc1OC[C@@H](O)CNC(C)C	9.2	10.5
–	–	5.62 nM	–	1.74 nM	–	CC(C)NC[C@H](O)COc1ccccc1CCCCCNC(=O)NCCCCCc1ccccc1OC[C@@H](O)CNC(C)C	3.2	–
–	–	–	–	13.8 nM	–	COc1ccccc1CCCNC(=O)NCCCc1ccccc1OC[C@@H](O)CNC(C)C	–	–
6.46 nM	3.24 nM	27.5 nM	0.955 nM	3.8 nM	–	CC(C)NC[C@H](O)COc1ccccc1CCCCCCc1ccccc1OC[C@@H](O)CNC(C)C	7.2	6.76
–	–	4470 nM	–	214 nM	–	CC(C)NC[C@@H](O)COc1ccccc1CCCC(=O)NCCNC(=O)CCCc1ccccc1OC[C@H](O)CNC(C)C	20.9	–
19.5 nM	2.19 nM	126 nM	3.47 nM	16.2 nM	–	CC(C)NC[C@H](O)COc1ccccc1CCNC(=O)NCCc1ccccc1OC[C@@H](O)CNC(C)C	7.7	5.62
–	–	–	–	3.89 nM	–	COc1ccccc1CCCC(=O)NCCNC(=O)CCCc1ccccc1OC[C@@H](O)CNC(C)C	–	–
–	–	1780 nM	–	8.32 nM	–	CC(C)NC[C@H](O)COc1ccccc1CCC(=O)NCCCNC(=O)CCc1ccccc1OC[C@@H](O)CNC(C)C	214	–
44.7 nM	1.58 nM	372 nM	1.17 nM	7.59 nM	1.91 nM	CC(C)NC[C@H](O)COc1ccccc1CCCNC(=O)NCCCc1ccccc1OC[C@@H](O)CNC(C)C	49.2	38
–	–	28.2 nM	–	6.46 nM	–	CC(C)NC[C@H](O)COc1ccccc1CCCC(=O)NCCCNC(=O)CCCc1ccccc1OC[C@@H](O)CNC(C)C	4.3	–
–	–	–	–	85.1 nM	–	CCCNC(=O)NCCCc1ccccc1OC[C@@H](O)CNC(C)C	–	–
–	–	–	–	14.1 nM	–	CC(C)NC[C@H](O)COc1ccccc1CCCNC(=O)NCCCc1ccccc1	–	–

The remaining lines, values behind:

SMILES	Ki [1]	IC50 [3]	IC50 [4]	Ki ([5]; read-out: pKi (converted))	IC50 [7]	Ki [5]	Ratio IC50 (Homo sapiens [2])	Ratio Ki (Homo sapiens [6])
CC(C)NC[C@H](O)COc1ccccc1CCCCCCCCCCCCc1ccccc1OC[C@@H](O)CNC(C)C	1.26 nM	25.7 nM	13.8 nM	1.15 nM	6.92 nM	–	2	1.1
CC(C)NC[C@H](O)COc1ccccc1-n1cc(CNCc2cn(-c3ccccc3OC[C@@H](O)CNC(C)C)nn2)nn1	479 nM	12 nM	3630 nM	38.9 nM	170 nM	–	21.4	12.3
CC(C)NC[C@H](O)COc1ccccc1CC(=O)NCCNC(=O)Cc1ccccc1OC[C@@H](O)CNC(C)C	2570 nM	214 nM	11000 nM	468 nM	2630 nM	–	4.1	5.5
CC(C)NC[C@H](O)COc1ccccc1OCCOCCOc1ccccc1OC[C@@H](O)CNC(C)C	–	–	234 nM	–	46.8 nM	–	5	–
CC(C)NC[C@H](O)COc1ccccc1CCCCCCCCCCc1ccccc1OC[C@@H](O)CNC(C)C	1.82 nM	13.8 nM	11.2 nM	1.51 nM	3.8 nM	–	2.9	1.2
CC(C)NC[C@H](O)COc1ccccc1CCCCCCCCc1ccccc1OC[C@@H](O)CNC(C)C	4.17 nM	5.25 nM	20 nM	0.794 nM	2.34 nM	–	8.6	5.25
CC(C)NC[C@H](O)COc1ccccc1CCCC(=O)NCCCCNC(=O)CCCc1ccccc1OC[C@@H](O)CNC(C)C	–	–	182 nM	–	11.2 nM	–	16.2	–
CC(C)NC[C@H](O)COc1ccccc1CCCC(=O)NCCNC(=O)CCCc1ccccc1OC[C@@H](O)CNC(C)C	8.91 nM	1.55 nM	26.3 nM	0.759 nM	6.61 nM	1.29 nM	4	11.8
CCCC(=O)NCCNC(=O)CCCc1ccccc1OC[C@@H](O)CNC(C)C	–	–	–	–	64.6 nM	–	–	–
CC(C)NC[C@H](O)COc1ccccc1CCn1cc(CNCc2cn(CCc3ccccc3OC[C@@H](O)CNC(C)C)nn2)nn1	2.88 nM	2.04 nM	19.5 nM	0.891 nM	4.68 nM	–	4.2	3.24
CC(C)NC[C@H](O)COc1ccccc1OCCOCCOCCOc1ccccc1OC[C@@H](O)CNC(C)C	–	–	97.7 nM	–	74.1 nM	–	1.3	–
CC(C)NC[C@H](O)COc1ccccc1Cn1cc(CNCc2cn(Cc3ccccc3OC[C@@H](O)CNC(C)C)nn2)nn1	83.2 nM	6.31 nM	490 nM	15.5 nM	64.6 nM	–	7.6	5.37
CC(C)NC[C@H](O)COc1ccccc1CCCn1cc(CNCc2cn(CCCc3ccccc3OC[C@@H](O)CNC(C)C)nn2)nn1	1.1 nM	1.2 nM	4.68 nM	0.437 nM	2.88 nM	–	1.6	2.51
CC(C)NC[C@H](O)COc1ccccc1CCC(=O)NCCNC(=O)CCc1ccccc1OC[C@@H](O)CNC(C)C	269 nM	3.31 nM	2040 nM	11.7 nM	75.9 nM	–	26.5	22.9
